What is called GI50 is the concentration at which growth is held to half of that of the control. Higher therefore signals less potent growth inhibition. A word on the TGI: it is the concentration at which net growth stops. Lower therefore signals more potent growth arrest.

Format in all cases: functional
For one test, the system named is A498. Nature of the test: Cytotoxicity against human A498 cells after 48 hrs by SRB assay. The conditions noted are these: A498, 48 h. In short, it runs like this:
(§1)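 NCI 60-panel five-dose screen. Cells in RPMI 1640 with 5% FBS and 2 mM L-glutamine, plated at 5000–40,000 cells/well by doubling time, preincubated 24 h at 37 °C/5% CO2. Drug from DMSO stock added at 0.01, 0.1, 1, 10 and 100 µM, then 48 h. TCA fixation, SRB stain, absorbance at 515 nm, time-zero plates included. GI50 = 50% reduction in net protein increase versus control.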
For orientation: The SRB assay estimates cell density from bound dye.

The next test has as its system SK-MEL-28. The test is described as follows: Cytotoxicity against human SK-MEL-28 cells after 48 hrs by SRB assay. The conditions noted are these: SK-MEL-28, 48 h. The method, boiled down: (§2)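 NCI 60-panel five-dose screen. Cells in RPMI 1640 with 5% FBS and 2 mM L-glutamine are plated at 5000–40,000 cells/well by doubling time and preincubated 24 h at 37 °C in 5% CO2. Drug in DMSO is tested at 0.01, 0.1, 1, 10 and 100 μM for 48 h. Cells are TCA-fixed, stained with SRB and read at 515 nm. GI50 is the concentration giving 50% reduction in net protein increase relative to time-zero and control plates.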

The subject of the next test is MDA-MB-435. Nature of the test: Cytotoxicity against human MDA-MB-435 cells after 48 hrs by SRB assay. The settings on record: MDA-MB-435, 48 h. In short, it runs like this:
as §1

The test system of the next test is NCI-H522. Nature of the test: Cytotoxicity against human NCI-H522 cells after 48 hrs by SRB assay. The settings on record: NCI-H522, 48 h. The method, boiled down:
as §2

The test system of the next test is IGROV-1. The test is described as follows: Cytotoxicity against human IGROV1 cells after 48 hrs by SRB assay. The settings on record: IGROV-1, 48 h. In short, it runs like this:
as §1

Test [1] can be described thus: Cytotoxicity against human EKVX cells after 48 hrs by SRB assay. In short, it runs like this: as §1
[2] abbreviates: read-out: LC50 (the source's name).

As to `NC(=O)Nc1ccc2ncnc(Nc3ccc(Cl)cc3)c2c1`, the GI50 with A498 amounted to 450 nM; with SK-MEL-28 it was 26.7 µM; in the test with MDA-MB-435, 16.9 µM; with NCI-H522, 2400 nM; in the test on IGROV-1, 6.85 µM; in test [1], 370 nM. For the same compound, the TGI in the test with A498 was 13 µM; in the test with SK-MEL-28, greater than 100 µM; in the test on MDA-MB-435, 47.6 µM; in the test with NCI-H522, 20.9 µM; in the test with IGROV-1 it was 27.6 µM; in test [1], 4.46 µM. In addition, the CC50 was 64.8 µM in the test on A498 (setting [2]); greater than 100 µM in the test on SK-MEL-28 (setting [2]); greater than 100 µM with MDA-MB-435 (setting [2]); greater than 100 µM with NCI-H522 (setting [2]); 90.1 µM in the test on IGROV-1 (setting [2]); greater than 100 µM in test [1] (setting [2]).
